Assay results collected from several papers.
Transmembrane protease serine 6: Transmembrane protease serine 6 (Homo sapiens, UniProt Q8IU80)
Palmitoyl-protein thioesterase 1: Palmitoyl-protein thioesterase 1 (Homo sapiens, UniProt P50897)

With `N=C(N)NCCC[C@H](NC(=O)[C@H](CCc1ccccc1)NC(=O)[C@H](Cc1cscn1)NC(=O)CCc1ccccc1)C(=O)c1nc2ccccc2s1` the remaining activity was 2% (Transmembrane protease serine 6; enzyme activity, inhibitor; 0.1 µM).
The remaining binding of `Cc1cc([C@@H](C)Nc2ccccc2C(=O)O)c2nc(N3CCC(F)(F)CC3)c(C#N)c(=O)n2c1` is reported as 100% (Epidermal growth factor receptor (EGFR, Homo sapiens, UniProt P00533, L858R); binding, competition with immobilised ligand; 1 µM).
`COc1c(O)cc2c(c1O)[C@@H]1O[C@H](CO)[C@@H](O)[C@H](O)[C@H]1OC2=O` has an inhibition of 7.04% (Palmitoyl-protein thioesterase 1; enzyme activity, inhibitor; 125 µM).
`N=C(N)NCCC[C@H](NC(=O)[C@H](CC1CC1)NC(=O)[C@H](Cc1cscn1)NC(=O)CCc1ccccc1)C(=O)c1nc2ccccc2s1` gave a remaining activity of 77% (Transmembrane protease serine 6; enzyme activity, inhibitor; 0.1 µM).
`COc1cc(-c2cncc3c2CN(C)Cc2cc(N4CCNCC4)ccc2-3)cc(OC)c1OC` has a remaining activity of 93% (Epidermal growth factor receptor (EGFR, Homo sapiens, UniProt P00533); enzyme activity, inhibitor; 1 µM).
For `C=C[C@H]1C[N@@]2CC[C@H]1C[C@H]2[C@H](O)c1ccnc2ccc(OC)cc12`, the inhibition was 18.6% (Palmitoyl-protein thioesterase 1; enzyme activity, inhibitor; 125 µM).
`C=CC(=O)N1CCC(COCC(=O)N2CCN(c3nc(-c4cnc(N)nc4C(F)F)nc(N4CCOC[C@@H]4C)n3)CC2)CC1` gave a remaining binding of 84% (Serine/threonine-protein kinase PRP4 homolog (PRPF4B, Homo sapiens, UniProt Q13523); binding, competition with immobilised ligand; 1 µM).
`CNc1ncc2c(/C=C/C(=O)N3CCC(OC)CC3)nn(Cc3cccc(C(F)(F)F)c3)c2n1` has a remaining activity of 91% (Non-receptor tyrosine-protein kinase TYK2 (TYK2, Homo sapiens, UniProt P29597); enzyme activity, inhibitor, radiometric; 1 µM).
`CC[C@H](NC(=O)[C@H](Cc1cscn1)NC(=O)CCc1ccccc1)C(=O)N[C@@H](CCCNC(=N)N)C(=O)c1nc2ccccc2s1` gave a remaining activity of 20 to 50% (Transmembrane protease serine 6; enzyme activity, inhibitor; 0.1 µM).
